# Columns and labels:
# PC-12 [1] = test: Neuroprotection against H2O2-induced cell death in rat PC12 cells assessed as cell viability at 5 uM preincubated for 3 hrs followed by H2O2 stimulation measured after 2 hrs by MTT assay (reference value: 25.2 to 41.8%); type: functional; conditions: read-out: Activity
# PC-12 [2] = test: Neuroprotection against H2O2-induced cell death in rat PC12 cells assessed as cell viability at 0.1 uM preincubated for 3 hrs followed by H2O2 stimulation measured after 2 hrs by MTT assay (reference value: 25.2 to 41.8%); type: functional; conditions: read-out: Activity
# Acetylcholinesterase = Acetylcholinesterase (Electrophorus electricus, UniProt O42275); test: Inhibition of electric eel AChE using acetylthiocholine iodide as substrate pretreated for 5 mins followed by substrate addition by Ellman's method
# Chain of Acetylcholinesterase (O42275 whole entry): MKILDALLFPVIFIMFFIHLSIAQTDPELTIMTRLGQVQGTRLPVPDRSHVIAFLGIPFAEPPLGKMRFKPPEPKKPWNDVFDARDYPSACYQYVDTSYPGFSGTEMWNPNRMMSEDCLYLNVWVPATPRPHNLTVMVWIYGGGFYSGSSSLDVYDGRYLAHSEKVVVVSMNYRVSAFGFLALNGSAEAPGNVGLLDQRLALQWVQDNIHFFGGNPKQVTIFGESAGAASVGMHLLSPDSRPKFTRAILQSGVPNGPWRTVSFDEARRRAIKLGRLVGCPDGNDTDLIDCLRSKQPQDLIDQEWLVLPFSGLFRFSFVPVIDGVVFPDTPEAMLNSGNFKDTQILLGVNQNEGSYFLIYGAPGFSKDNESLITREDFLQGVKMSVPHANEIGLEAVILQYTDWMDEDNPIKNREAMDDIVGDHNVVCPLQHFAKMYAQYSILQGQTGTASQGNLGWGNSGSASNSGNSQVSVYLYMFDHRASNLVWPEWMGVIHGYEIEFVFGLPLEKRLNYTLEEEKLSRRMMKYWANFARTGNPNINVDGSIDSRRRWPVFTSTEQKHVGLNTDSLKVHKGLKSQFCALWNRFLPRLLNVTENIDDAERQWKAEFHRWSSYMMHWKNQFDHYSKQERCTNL
# PC-12 [3] = test: Neuroprotection against H2O2-induced cell death in rat PC12 cells assessed as cell viability at 50 uM preincubated for 3 hrs followed by H2O2 stimulation measured after 2 hrs by MTT assay (reference value: 25.2 to 41.8%); type: functional; conditions: read-out: Activity
# PC-12 [4] = test: Neuroprotection against H2O2-induced cell death in rat PC12 cells assessed as cell viability at 20 uM preincubated for 3 hrs followed by H2O2 stimulation measured after 2 hrs by MTT assay (reference value: 25.2 to 41.8%); type: functional; conditions: read-out: Activity
# [5] = Inhibition of soybean 15-LOX assessed as reduction in conversion of linoleic acid to 13-hydroperoxylinoleic acid by spectrophotometric method; parameters: species or system Glycine max
# Summary of the method: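 Soybean lipoxygenase type 1-B (final 167 U/mL) with compound (DMSO stock diluted in 0.1 M phosphate buffer pH 8) and linoleic acid (134 mM in ethanol) at room temperature. Formation of 13-hydroperoxylinoleic acid followed spectrophotometrically at 234 nm.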
# PC-12 [6] = test: Neuroprotection against H2O2-induced cell death in rat PC12 cells assessed as cell viability at 1 uM preincubated for 3 hrs followed by H2O2 stimulation measured after 2 hrs by MTT assay (reference value: 25.2 to 41.8%); type: functional; conditions: read-out: Activity
# PC-12 [7] = test: Neuroprotection against H2O2-induced cell death in rat PC12 cells assessed as increase in cell viability preincubated for 3 hrs followed by H2O2 stimulation measured after 2 hrs by MTT assay; type: functional, cell-based
# PC-12 [8] = test: Neuroprotection against H2O2-induced cell death in rat PC12 cells assessed as cell viability at 10 uM preincubated for 3 hrs followed by H2O2 stimulation measured after 2 hrs by MTT assay (reference value: 25.2 to 41.8%); type: functional; conditions: read-out: Activity
# Cholinesterase = Cholinesterase (Equus caballus, UniProt P81908); test: Inhibition of equine serum BuChE using butyrylthiocholine iodide as substrate pretreated for 5 mins followed by substrate addition by Ellman's method
# Chain of Cholinesterase (P81908 whole entry): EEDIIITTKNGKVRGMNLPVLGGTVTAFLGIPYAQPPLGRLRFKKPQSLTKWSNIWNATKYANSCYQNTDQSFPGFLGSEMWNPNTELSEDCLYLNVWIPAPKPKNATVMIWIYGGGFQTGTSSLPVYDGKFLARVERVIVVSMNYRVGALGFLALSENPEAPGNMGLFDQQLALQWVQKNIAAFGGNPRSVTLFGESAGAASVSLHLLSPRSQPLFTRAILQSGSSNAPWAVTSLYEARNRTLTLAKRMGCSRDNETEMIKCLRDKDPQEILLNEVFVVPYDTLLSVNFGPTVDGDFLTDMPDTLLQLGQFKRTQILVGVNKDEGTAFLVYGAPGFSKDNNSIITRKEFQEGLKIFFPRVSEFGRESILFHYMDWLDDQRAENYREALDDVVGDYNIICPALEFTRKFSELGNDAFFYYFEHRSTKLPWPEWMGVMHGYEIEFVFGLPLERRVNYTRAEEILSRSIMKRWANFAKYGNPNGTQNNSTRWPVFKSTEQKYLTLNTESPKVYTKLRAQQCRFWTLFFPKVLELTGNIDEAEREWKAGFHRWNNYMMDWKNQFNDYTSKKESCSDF
# Summary of the method: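 Ellman assay with horse serum BuChE (5 IU/mL) in 0.1 M phosphate buffer pH 8.0 with DTNB. Compound was preincubated with enzyme 5 min, then butyrylthiocholine iodide was added. Absorbance read at 412 nm. IC50 from a log concentration vs % inhibition curve; triplicate runs.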
SMILES,viability at 5 µM (PC-12 [1]) [%],viability at 0.1 µM (PC-12 [2]) [%],IC50 (Acetylcholinesterase) [µM],viability at 50 µM (PC-12 [3]) [%],viability at 20 µM (PC-12 [4]) [%],IC50 [5] [µM],viability at 1 µM (PC-12 [6]) [%],Activity (PC-12 [7]),viability at 10 µM (PC-12 [8]) [%],IC50 (Cholinesterase) [µM]
CC(=O)c1cc2ccc(OCCCn3cc(CNC(=O)CCCCC4CCSS4)nn3)cc2oc1=O (configuration not stated),37.5,34.6,54.6,40.7,39.8,> 100,35.5,Dose-dependent effect,38,> 100
O=c1c(O)c(-c2ccc(O)c(O)c2)oc2cc(O)cc(O)c12 [QUERCETIN],47.3,36.2,,58.8,56.9,,40.7,,53.7,
O=C(CCCCC1CCSS1)NCc1cn(CCCOc2ccc3cc(-c4ccc(Br)cc4)c(=O)oc3c2)nn1 (configuration not stated),57.3,39.5,46.5,74.7,69.1,> 100,42.8,Dose-dependent effect,63.3,> 100
CCOC(=O)c1cc2ccc(OCCCCCn3cc(CNC(=O)CCCCC4CCSS4)nn3)cc2oc1=O (configuration not stated),36.4,34.4,59.7,40.7,39.5,> 100,35.1,Dose-dependent effect,38.3,> 100
COc1ccc(-c2cc3ccc(OCCCCn4cc(CNC(=O)CCCCC5CCSS5)nn4)cc3oc2=O)cc1 (configuration not stated),44.9,32.1,> 100,55.3,52.3,> 100,36.8,Dose-dependent effect,48.6,> 100
O=C(CCCCC1CCSS1)NCc1cn(CCCCOc2ccc3cc(-c4ccc(Br)cc4)c(=O)oc3c2)nn1 (configuration not stated),40.5,34.2,> 100,47.6,45,> 100,37.4,Dose-dependent effect,42.6,> 100
COc1ccc(-c2cc3ccc(OCCCCCn4cc(CNC(=O)CCCCC5CCSS5)nn4)cc3oc2=O)cc1OC (configuration not stated),46.9,38.5,> 100,55,51.9,> 100,42.2,Dose-dependent effect,50.5,> 100
O=C(CCCCC1CCSS1)NCc1cn(CCCCCOc2ccc3cc(-c4ccccc4)c(=O)oc3c2)nn1 (configuration not stated),28,35.5,> 100,17.7,20.7,> 100,30.7,,26.3,> 100
CC(=O)c1cc2ccc(OCCCCCn3cc(CNC(=O)CCCCC4CCSS4)nn3)cc2oc1=O (configuration not stated),22.2,28.9,> 100,18.2,20.7,> 100,27.4,,20.8,> 100
O=C(CCCCC1CCSS1)NCc1cn(CCCOc2ccc3cc(-c4ccccc4)c(=O)oc3c2)nn1 (configuration not stated),29.8,33.9,> 100,23.1,27.2,> 100,31.9,,29.1,> 100
O=C(CCCCC1CCSS1)NCc1cn(CCCCOc2ccc3cc(-c4ccccc4)c(=O)oc3c2)nn1 (configuration not stated),32.8,38.6,> 100,20.5,26,> 100,34.8,,30.5,> 100

# Source: ChEMBL document CHEMBL4152262, “Design, synthesis and evaluation of novel multi-target-directed ligands for treatment of Alzheimer's disease based on coumarin and lipoic acid scaffolds” (Eur J Med Chem, 2018)
